Laboratory results published in ChEMBL document CHEMBL5576109, “Hydantoin derivative dimers as broad-spectrum antimicrobial agents against ESKAPE pathogens with enhanced killing rate and stability” (RSC Med Chem, 2024).
In brackets after ≈: the same amount, converted by molar mass. Activity calls are given as the source filed them. The rule behind the calls is not given here.

Legend:
[1] = system: Staphylococcus aureus; test: Antibacterial activity against Staphylococcus aureus ATCC 29213 assessed as reduction bacterial growth after 16 hrs by TECAN SPARK microplate reader analysis; type: functional
How it was run: (§1)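 Single colony grown overnight in 4 mL TSB at 37 °C, diluted 100-fold and grown to mid-log phase. Compounds 2-fold serially diluted in TSB and mixed 1:1 with bacteria in TSB (1 × 10^6 CFU/mL). Incubated 16 h at 37 °C, then A600 read. MIC taken as the lowest concentration giving complete growth inhibition.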

[2] = system: Enterococcus faecalis; test: Antibacterial activity against Enterococcus faecalis ATCC 29212 assessed as reduction bacterial growth after 16 hrs by TECAN SPARK microplate reader analysis; type: functional; how it was run: as §1
[3] = system: Bacillus subtilis; test: Antibacterial activity against Bacillus subtilis ATCC 6633 assessed as reduction bacterial growth after 16 hrs by TECAN SPARK microplate reader analysis; type: functional; how it was run: as §1
[4] = system: Staphylococcus aureus; test: Antibacterial activity against methicillin-resistant Staphylococcus aureus ATCC 43300 assessed as reduction bacterial growth after 16 hrs by TECAN SPARK microplate reader analysis; type: functional
How it was run: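 Broth microdilution in TSB: single colony grown overnight at 37 °C, diluted 100-fold and grown to mid-log phase. 2-fold serial compound dilutions mixed 1:1 with bacteria at 1 × 10^6 CFU/mL, incubated 16 h at 37 °C, absorbance read at 600 nm. MIC taken as lowest concentration giving complete growth inhibition.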

[5] = system: Klebsiella pneumoniae; test: Antibacterial activity against Klebsiella pneumoniae ATCC 10031 assessed as reduction bacterial growth after 16 hrs by TECAN SPARK microplate reader analysis; type: functional; how it was run: as §1
[6] = Hemolytic activity in mouse red blood cells assessed as hemolysis incubated for 1 hr by TECAN SPARK microplate reader analysis; type: toxicity, cell-based, Erythrocyte; settings: red blood cells (erythrocytes)
How it was run: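 Mouse RBCs washed three times in 1× PBS by centrifugation (3500 rpm, 10 min) and made up as a 5% v/v suspension. Incubated with 2-fold serially diluted compound in PBS for 1 h at 37 °C, then centrifuged. Supernatant diluted in PBS and A540 read. % hemolysis calculated relative to 1% Triton X-100 (100%) and PBS (0%).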

[7] = system: Staphylococcus aureus; test: Bactericidal activity against Staphylococcus aureus ATCC 29213 assessed as reduction in colony forming units incubated for 15 to 120 mins by time-kill kinetics assay; type: functional, organism-based; settings: time 15-120 min
How it was run: (§2)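 Bacteria grown at 37 °C to mid-log phase and diluted to 1 × 10^6 CFU/mL. […] Mixtures diluted 10^2–10^4-fold and plated on TSB agar; colonies counted after 20 h at 37 °C.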

[8] = system: Staphylococcus aureus; test: Bactericidal activity against Staphylococcus aureus ATCC 29213 assessed as reduction in colony forming units at 1 to 4 times of MIC by time-kill kinetics assay; type: functional, organism-based; settings: time 15-120 min, TDE = time-dependent effect; how it was run: as §2
[9] = system: Escherichia coli; test: Bactericidal activity against Escherichia coli ATCC 25922 assessed as reduction in colony forming units incubated for 15 to 120 mins by time-kill kinetics assay; type: functional, organism-based; settings: time 15-120 min; how it was run: as §2
[10] = system: Escherichia coli; test: Bactericidal activity against Escherichia coli ATCC 25922 assessed as reduction in colony forming units at 1 to 4 times of MIC by time-kill kinetics assay; type: functional, organism-based; settings: time 15-120 min, TDE = time-dependent effect; how it was run: as §2
[11] = system: Escherichia coli; test: Bactericidal activity against Escherichia coli ATCC 25922 assessed as inhibition of bacterial growth at 1 to 4 times of MIC measured within 1 hr mins by time-kill kinetics assay relative to control; type: functional; how it was run: as §2
[12] = system: Escherichia coli; test: Bactericidal activity against Escherichia coli ATCC 25922 assessed as reduction in colony forming units at 4 times of MIC measured after 60 mins by time-kill kinetics assay; type: functional, organism-based; how it was run: as §2
[13] = system: Staphylococcus aureus; test: Antibacterial activity against Staphylococcus aureus ATCC 29213 assessed as inhibition of bacterial growth by measuring fold increase in MIC compound preincubated at 40 degree C for 1 hr followed by bacterial culture addition and measured after 16 to 18 hrs by TECAN SPARK microplate reader analysis; type: functional; settings: time 16-18 hrs
[14] = system: Staphylococcus aureus; test: Antibacterial activity against Staphylococcus aureus ATCC 29213 assessed as inhibition of bacterial growth by measuring fold increase in MIC compound preincubated at 80 degree C for 1 hr followed by bacterial culture addition and measured after 16 to 18 hrs by TECAN SPARK microplate reader analysis; type: functional; settings: time 16-18 hrs
[15] = system: Staphylococcus aureus; test: Antibacterial activity against Staphylococcus aureus ATCC 29213 assessed as inhibition of bacterial growth by measuring fold increase in MIC measured after 16 to 18 hrs in presence of 10% DMEM by TECAN SPARK microplate reader analysis; type: functional; settings: time 16-18 hrs
How it was run: (§3)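 Salt/serum stability. Exponential-phase bacteria incubated 16–18 h with compound in medium supplemented with 10 mM NaCl, 10 mM KCl, 10 mM MgCl2, 10% DMEM or 10% FBS. Stability judged from the change in MIC.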

[16] = system: Staphylococcus aureus; test: Antibacterial activity against Staphylococcus aureus ATCC 29213 assessed as inhibition of bacterial growth by measuring fold increase in MIC measured after 16 to 18 hrs in presence of 10% FBS by TECAN SPARK microplate reader analysis; type: functional; settings: time 16-18 hrs; how it was run: as §3
[17] = system: Escherichia coli; test: Antibacterial activity against Escherichia coli ATCC 25922 assessed as inhibition of bacterial growth by measuring fold increase in MIC compound preincubated at 40 degree C for 1 hr followed by bacterial culture addition and measured after 16 to 18 hrs by TECAN SPARK microplate reader analysis; type: functional; settings: time 16-18 hrs
[18] = system: Escherichia coli; test: Antibacterial activity against Escherichia coli ATCC 25922 assessed as inhibition of bacterial growth by measuring fold increase in MIC measured after 16 to 18 hrs in presence of 10% DMEM by TECAN SPARK microplate reader analysis; type: functional; settings: time 16-18 hrs; how it was run: as §3
[19] = system: Escherichia coli; test: Induction of inner membrane permeabilization in Escherichia coli ATCC 25922 assessed as increase in fluorescence intensity incubated for 1 hr by propidium iodide staining based TECAN SPARK microplate reader analysis; type: functional, organism-based
How it was run: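 Overnight 37 °C cultures resuspended in PBS and diluted to OD600 0.1. Propidium iodide added (5 µM final) for 30 min. Treated with a range of compound concentrations for 1 h in the dark; fluorescence read at Ex 535 / Em 615 nm.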

[20] = system: Staphylococcus aureus; test: Induction of morphological changes in Staphylococcus aureus ATCC 29213 assessed as cell shrinkage at 8 time of MIC for 6 hrs by scanning electron microscopy; type: functional, organism-based
How it was run: (§4)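 Mid-log cells exposed to compound for 6 h at 37 °C alongside untreated controls. Cells pelleted (3000 rpm, 15 min), washed four times in PBS, and fixed with 2.5% glutaraldehyde. Dehydrated through graded ethanol, critical-point dried and gold-coated, then imaged by SEM.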

[21] = system: Staphylococcus aureus; test: Induction of morphological changes in Staphylococcus aureus ATCC 29213 assessed as cell wrinkled at 8 time of MIC for 6 hrs by scanning electron microscopy; type: functional, organism-based; how it was run: as §4
[22] = system: Escherichia coli; test: Induction of morphological changes in Escherichia coli ATCC 25922 assessed as cell wrinkled at 8 time of MIC for 6 hrs by scanning electron microscopy; type: functional, organism-based; how it was run: as §4
[23] = system: Staphylococcus aureus; test: Induction of membrane disruption in Staphylococcus aureus ATCC 29213 assessed as increase in red fluorescence at 8 times of MIC for 6 hrs by Hoechst 33342 and propidium iodide staining based confocal microscopic analysis; type: functional, organism-based
[24] = system: Escherichia coli; test: Induction of membrane disruption in Escherichia coli ATCC 25922 assessed as increase in red fluorescence at 8 times of MIC for 6 hrs by Hoechst 33342 and propidium iodide staining based confocal microscopic analysis; type: functional, organism-based

CCCCCCN1C(=O)[C@H](CCCCNC(=N)N)N(Cc2ccc(-c3ccc(CN4C(=O)N(CCCCCC)C(=O)[C@@H]4CCCCNC(=N)N)cc3)cc2)C1=O
MIC [1]: 1.95 µg/mL (≈ 2.52 µM) | MIC [2]: 3.91 µg/mL (≈ 5.06 µM) | MIC [3]: 1.95 µg/mL (≈ 2.52 µM) | MIC [4]: 7.81 µg/mL (≈ 10.1 µM) | MIC [5]: 7.81 µg/mL (≈ 10.1 µM) | HC50 at 1 h [6]: 61 µg/mL | Activity [7]: Dose-Dependent Effect | Activity [8]: Tde | Activity [9]: Dose-Dependent Effect | Activity [10]: Tde | inhibition (INH) [11]: 100% | Activity [12]: Active | fold change (FC) [13]: 1 | fold change (FC) [14]: 1 | fold change (FC) [15]: 1 | fold change (FC) [16]: 1 | fold change (FC) [17]: 1 | fold change (FC) [18]: 1 | Activity [19]: Dose-Dependent Effect | Activity [20]: Active | Activity [21]: Active | Activity [22]: Active | Activity [23]: Active | Activity [24]: Active
